≈ marks a conversion by molar mass, not a printed value. Calls of active or inactive are those of the source. No cut-off for these calls is given here.
Assays:
Type in all cases: functional
Staphylococcus aureus [1] = test: Antibacterial activity against Staphylococcus aureus MTCC 96 assessed as growth inhibition after 24 hrs by broth microdilution method
Summary of the method: (§1)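 MIC by broth microdilution in Müller-Hinton broth. DMSO stocks are diluted in broth to give two-fold serial dilutions, and about 10^6 CFU/mL of bacteria is added per well. Sealed plates are incubated in a humid chamber at 36 °C for 24 h. The MIC is the lowest concentration showing no visible turbidity. Run only for compounds giving zones >10 mm.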

Candida albicans [2] = test: Antifungal activity against Candida albicans assessed as growth inhibition after 48 hrs by broth microdilution method
Summary of the method: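 MIC by broth microdilution in Sabouraud liquid medium. DMSO stocks are serially diluted two-fold in broth and inoculated with C. albicans. Sealed plates are incubated in a humid chamber at 36 °C for 48 h. The MIC is the lowest concentration without visible turbidity. Run only for compounds giving zones >10 mm.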

Staphylococcus aureus [3] = test: Antibacterial activity against Staphylococcus aureus MTCC 96 assessed as growth inhibition at 1 mg/mL after 24 hrs by […] method; conditions: for zone of inhibition at 1000 µg/mL: MTCC 96, 24 h, read-out: DIZ
Summary of the method: (§2)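 Sterile filter-paper discs soaked in a 1 mg/mL DMSO solution of the compound are placed on nutrient agar seeded with about 10^6 CFU/mL of bacteria, in triplicate. Plates are incubated at 36 °C for 24 h. The read-out is the mean diameter of the inhibition zone in mm. DMSO alone serves as the control.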

Escherichia coli [4] = test: Antibacterial activity against Escherichia coli MTCC 443 assessed as growth inhibition after 24 hrs by broth microdilution method; summary of the method: as §1
Candida albicans [5] = test: Antifungal activity against Candida albicans assessed as growth inhibition at 1 mg/mL after 48 hrs by […] method; conditions: read-out: DIZ
Summary of the method: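 Sterile filter-paper discs soaked in a 1 mg/mL DMSO solution of the compound are placed on nutrient agar seeded with about 10^4 CFU/mL of C. albicans, in triplicate. Plates are incubated at 36 °C for 48 h. The read-out is the mean diameter of the inhibition zone in mm, with a DMSO-only control.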

Escherichia coli [6] = test: Antibacterial activity against Escherichia coli MTCC 443 assessed as growth inhibition at 1 mg/mL after 24 hrs by […] method; conditions: for zone of inhibition at 1000 µg/mL: MTCC 443, 24 h, read-out: DIZ; summary of the method: as §2

Row | Structure (SMILES) | MIC (Staphylococcus aureus [1]; MTCC 96, 24 h) | MIC (Candida albicans [2]) | zone of inhibition at 1000 µg/mL (Staphylococcus aureus [3]) | MIC (Escherichia coli [4]; MTCC 443, 24 h) | zone of inhibition at 1000 µg/mL (Candida albicans [5]) | zone of inhibition at 1000 µg/mL (Escherichia coli [6]) | MIC (Staphylococcus aureus [1]) | growth inhibition (GI) (Staphylococcus aureus [3]) | MIC (Escherichia coli [4]) | growth inhibition (GI) (Escherichia coli [6])
1 | C/C(=N\NC(=O)c1sc(=S)n(-c2ccccc2)c1N)c1cc2c(ccc3ccccc32)oc1=O | 125 µg/mL (≈ 257 µM) | 125 µg/mL (≈ 257 µM) | 26 mm | 93.7 µg/mL (≈ 193 µM) | 15 mm | 27 mm | – | – | – | –
2 | C/C(=N\NC(=O)/C(C#N)=C/c1ccc(F)cc1)c1cc2c(ccc3ccccc32)oc1=O | 125 µg/mL (≈ 294 µM) | 125 µg/mL (≈ 294 µM) | 22 mm | 250 µg/mL (≈ 588 µM) | 18 mm | 20 mm | – | – | – | –
3 | COc1ccc(OC)c(-c2c(C#N)c(N)n(/N=C(\C)c3cc4c(ccc5ccccc54)oc3=O)c(=O)c2C#N)c1 | 125 µg/mL (≈ 235 µM) | 125 µg/mL (≈ 235 µM) | 23 mm | 125 µg/mL (≈ 235 µM) | 18 mm | 23 mm | – | – | – | –
4 | C/C(=N\n1c(N)c(C#N)c(-c2ccc(F)cc2)c(C#N)c1=O)c1cc2c(ccc3ccccc32)oc1=O | 125 µg/mL (≈ 255 µM) | 375 µg/mL (≈ 766 µM) | 21 mm | 125 µg/mL (≈ 255 µM) | 10 mm | 21 mm | – | – | – | –
5 | C/C(=N\NC(=O)c1sc(N)c(C#N)c1N)c1cc2c(ccc3ccccc32)oc1=O | – | 125 µg/mL (≈ 299 µM) | – | – | 20 mm | – | inactive | inactive | inactive | inactive
6 | C/C(=N\N1C(=O)C(C#N)C=C1c1ccccc1)c1cc2c(ccc3ccccc32)oc1=O (configuration not stated) | 125 µg/mL (≈ 298 µM) | 250 µg/mL (≈ 596 µM) | 13 mm | 250 µg/mL (≈ 596 µM) | 13 mm | 16 mm | – | – | – | –
7 | C/C(=N\NC(=O)CC#N)c1cc2c(ccc3ccccc32)oc1=O | 125 µg/mL (≈ 391 µM) | 250 µg/mL (≈ 783 µM) | 21 mm | 125 µg/mL (≈ 391 µM) | 11 mm | 23 mm | – | – | – | –
8 | COc1ccc(OC)c(-c2c(C#N)c(O)n(/N=C(\C)c3cc4c(ccc5ccccc54)oc3=O)c(=O)c2C#N)c1 | 250 µg/mL (≈ 469 µM) | 250 µg/mL (≈ 469 µM) | 13 mm | 188 µg/mL (≈ 352 µM) | 10 mm | 20 mm | – | – | – | –
9 | C/C(=N\NC(=O)/C(C#N)=C/c1ccc(Cl)cc1)c1cc2c(ccc3ccccc32)oc1=O | 188 µg/mL (≈ 424 µM) | 125 µg/mL (≈ 283 µM) | 23 mm | 250 µg/mL (≈ 566 µM) | 17 mm | 17 mm | – | – | – | –
10 | C/C(=N\NC(=O)/C(C#N)=N/Nc1ccc(C)cc1)c1cc2c(ccc3ccccc32)oc1=O | 125 µg/mL (≈ 286 µM) | 125 µg/mL (≈ 286 µM) | 24 mm | 125 µg/mL (≈ 286 µM) | 21 mm | 24 mm | – | – | – | –
11 | CC1(C)S[C@@H]2[C@H](NC(=O)[C@H](N)c3ccccc3)C(=O)N2[C@H]1C(=O)O [AMPICILLIN] | 188 µg/mL (≈ 537 µM) | – | 25 mm | 125 µg/mL (≈ 358 µM) | – | 27 mm | – | – | – | –
12 | Clc1ccccc1C(c1ccccc1)(c1ccccc1)n1ccnc1 [CLOTRIMAZOLE] | – | 5.8 µg/mL (≈ 16.8 µM) | – | – | 30 mm | – | – | – | – | –
13 | C/C(=N\NC(=O)c1c(N)sc2c1CCCC2)c1cc2c(ccc3ccccc32)oc1=O | 375 µg/mL (≈ 869 µM) | 500 µg/mL (≈ 1160 µM) | 5 mm | – | 9 mm | – | – | – | inactive | inactive
14 | C/C(=N\NC(=O)/C(C#N)=C/c1cccnc1)c1cc2c(ccc3ccccc32)oc1=O | 125 µg/mL (≈ 306 µM) | 125 µg/mL (≈ 306 µM) | 22 mm | 125 µg/mL (≈ 306 µM) | 19 mm | 23 mm | – | – | – | –
15 | C/C(=N\n1c(O)c(C#N)c(-c2cccc(O)c2)c(C#N)c1=O)c1cc2c(ccc3ccccc32)oc1=O | 250 µg/mL (≈ 512 µM) | 188 µg/mL (≈ 384 µM) | 12 mm | 125 µg/mL (≈ 256 µM) | 19 mm | 24 mm | – | – | – | –
16 | C/C(=N\NC(=O)c1cc2c(ccc3ccccc32)oc1=O)c1cc2c(ccc3ccccc32)oc1=O | 62.5 µg/mL (≈ 132 µM) | 188 µg/mL (≈ 395 µM) | 27 mm | 93.7 µg/mL (≈ 197 µM) | 20 mm | 28 mm | – | – | – | –
17 | C/C(=N\NC(=O)/C(C#N)=C/N(C)C)c1cc2c(ccc3ccccc32)oc1=O | – | 750 µg/mL (≈ 2000 µM) | – | – | 7 mm | – | inactive | inactive | inactive | inactive
18 | C/C(=N\n1c(N)cc(N)c(C#N)c1=O)c1cc2c(ccc3ccccc32)oc1=O | 375 µg/mL (≈ 973 µM) | 125 µg/mL (≈ 324 µM) | 8 mm | 125 µg/mL (≈ 324 µM) | 18 mm | 23 mm | – | – | – | –

Reference: ChEMBL document CHEMBL3085640, “Synthesis and antimicrobial activity of some novel hydrazide, benzochromenone, dihydropyridine, pyrrole, thiazole and thiophene derivatives” (2013)
